Experimental data from ChEMBL document CHEMBL4316612, “Synthesis of novel dihydrotriazine derivatives bearing 1,3-diaryl pyrazole moieties as potential antibacterial agents” (Bioorg Med Chem Lett, 2019).
≈ marks a conversion by molar mass, not a printed value.

Columns and labels:
Staphylococcus aureus [1] = assay: Antibacterial activity against methicillin-resistant Staphylococcus aureus CCARM 3506 after 24 hrs by microtiter ELISA; format: functional; settings: CCARM 3506, 24 h
Procedure, shortened: (§1)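 Broth microdilution MIC. Bacteria grown to mid-log phase in Mueller-Hinton broth, diluted 1000-fold, and inoculated at 10^5 CFU/mL. Compounds in DMSO (final ≤0.05%) were given as two-fold serial dilutions, final 64-0.25 µg/mL. Plates were incubated 24 h at 37 °C and growth read at 650 nm. MIC is the lowest concentration giving complete growth inhibition. Three independent experiments; oxacillin and norfloxacin served as positive controls.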

[2] = biological target: Dihydrofolate reductase (Homo sapiens) (UniProt P00374); assay: Inhibition of human DHFR at 10 umol/L measured after 1.5 hrs by ELISA relative to control
Chain of Dihydrofolate reductase (Homo sapiens) (P00374 whole entry, looked up): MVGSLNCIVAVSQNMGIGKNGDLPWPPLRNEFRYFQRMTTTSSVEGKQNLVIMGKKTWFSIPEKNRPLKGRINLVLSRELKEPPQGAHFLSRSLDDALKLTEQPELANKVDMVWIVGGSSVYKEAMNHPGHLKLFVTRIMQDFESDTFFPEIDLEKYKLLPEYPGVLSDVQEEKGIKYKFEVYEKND

Staphylococcus aureus [3] = assay: Antibacterial activity against methicillin-resistant Staphylococcus aureus CCARM 3167 after 24 hrs by microtiter ELISA; format: functional; settings: CCARM 3167, 24 h; procedure, shortened: as §1
Candida albicans = assay: Antifungal activity against Candida albicans 7535 after 24 hrs by microtiter ELISA; format: functional; settings: Candida albicans, 7535, 24 h
Procedure, shortened: (§2)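 Two-fold serial broth dilution in Mueller-Hinton broth, final 64-0.25 µg/mL; compounds in DMSO (final ≤0.05%). Mid-log cultures diluted 1000-fold, inoculum 10^5 CFU/mL; oxacillin and norfloxacin as positive controls. After 24 h at 37 °C, growth read at 650 nm on a microtiter ELISA reader; MIC = lowest level giving complete growth inhibition. Run three times.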

L02 = assay: Cytotoxicity against human L02 cells assessed as inhibition of cell growth measured after 24 hrs by MTT assay; format: cell-based; settings: L02, 24 h
Procedure, shortened: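 L02 normal human liver cells seeded at 1.8 × 10^4 cells/well in DMEM with 10% FBS and antimycotic. Exposed 24 h at 37 °C, 5% CO2 to 200-1.625 µM, compounds in 10% DMSO. MTT (2.5 mg/mL) added for 4 h, formazan dissolved in DMSO, OD at 570 nm. Untreated cells as negative control; IC50 = 50% growth inhibition; triplicate.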

Escherichia coli = assay: Antibacterial activity against Escherichia coli KCTC 1924 after 24 hrs by microtiter ELISA; format: functional; settings: KCTC 1924, 24 h; procedure, shortened: as §2
Staphylococcus aureus [4] = assay: Antibacterial activity against quinolone-resistant Staphylococcus aureus CCARM 3519 after 24 hrs by microtiter ELISA; format: functional; settings: CCARM 3519, 24 h; procedure, shortened: as §1
Staphylococcus aureus [5] = assay: Antibacterial activity against quinolone-resistant Staphylococcus aureus CCARM 3505 after 24 hrs by microtiter ELISA; format: functional; settings: CCARM 3505, 24 h; procedure, shortened: as §1
Staphylococcus aureus [6] = assay: Antibacterial activity against Staphylococcus aureus RN4220 after 24 hrs by microtiter ELISA; format: functional; settings: RN4220, 24 h; procedure, shortened: as §1
Streptococcus mutans = assay: Antibacterial activity against Streptococcus mutans 3289 after 24 hrs by microtiter ELISA; format: functional; settings: Streptococcus mutans, 3289, 24 h; procedure, shortened: as §2
Staphylococcus aureus [7] = assay: Antibacterial activity against Staphylococcus aureus by serial dilution method; format: functional; procedure, shortened: as §2
Staphylococcus aureus [8] = assay: Antibacterial activity against quinolone-resistant Staphylococcus aureus CCARM 3505 by serial dilution method; format: functional; procedure, shortened: as §1
Staphylococcus aureus [9] = assay: Antibacterial activity against Staphylococcus aureus RN4220 by serial dilution method; format: functional; procedure, shortened: as §1

Row | Structure (SMILES) | MIC (Staphylococcus aureus [1]) [µg/mL] | inhibition [2] [%] | MIC (Staphylococcus aureus [3]) [µg/mL] | MIC (Candida albicans) [µg/mL] | IC50 (L02) [µM] | MIC (Escherichia coli) [µg/mL] | MIC (Staphylococcus aureus [4]) [µg/mL] | MIC (Staphylococcus aureus [5]) [µg/mL] | MIC (Staphylococcus aureus [6]) [µg/mL] | MIC (Streptococcus mutans) [µg/mL] | MIC (Staphylococcus aureus [7]) [µg/mL] | MIC (Staphylococcus aureus [8]) [µg/mL] | MIC (Staphylococcus aureus [9]) [µg/mL]
1 | NC1=NC(c2cn(-c3ccc([N+](=O)[O-])cc3)nc2-c2ccc(Cl)cc2Cl)N=C(NCCc2ccccc2)N1 (stereo unspecified) | 1 (≈ 1.82 µM) | 92 | 1 (≈ 1.82 µM) | 1 (≈ 1.82 µM) | 50.5 | 1 (≈ 1.82 µM) | 1 (≈ 1.82 µM) | 1 (≈ 1.82 µM) | 1 (≈ 1.82 µM) | 1 (≈ 1.82 µM) | – | – | –
2 | NC1=NC(c2cn(-c3ccc([N+](=O)[O-])cc3)nc2-c2ccc(Cl)cc2Cl)N=C(N2CCOCC2)N1 (stereo unspecified) | 2 (≈ 3.88 µM) | – | 2 (≈ 3.88 µM) | 4 (≈ 7.76 µM) | > 100 | 4 (≈ 7.76 µM) | 4 (≈ 7.76 µM) | 4 (≈ 7.76 µM) | 2 (≈ 3.88 µM) | 8 (≈ 15.5 µM) | – | – | –
3 | O=C(O)CN1C(=O)/C(=C/c2cn(-c3ccc([N+](=O)[O-])cc3[N+](=O)[O-])nc2-c2ccc(Cl)cc2Cl)SC1=S | – | – | – | – | – | – | – | – | – | – | 16 (≈ 27.6 µM) | – | –
4 | CN(C)C1=NC(c2cn(-c3ccc([N+](=O)[O-])cc3)nc2-c2ccc(Cl)cc2Cl)N=C(N)N1 (stereo unspecified) | 2 (≈ 4.23 µM) | – | 2 (≈ 4.23 µM) | 4 (≈ 8.45 µM) | > 100 | 2 (≈ 4.23 µM) | 2 (≈ 4.23 µM) | 4 (≈ 8.45 µM) | 2 (≈ 4.23 µM) | 4 (≈ 8.45 µM) | – | – | –
5 | NC1=NC(c2ccc3cc(OCc4ccc(Cl)cc4Cl)ccc3c2)N=C(N2CCOCC2)N1 (stereo unspecified) | – | – | – | – | – | – | – | – | – | – | – | 1 (≈ 2.06 µM) | 1 (≈ 2.06 µM)
